Active and inactive are the calls of the source. No cut-off for these calls is given here.
Assays:
[1] = target: T1, Delta-type opioid receptor (Homo sapiens, UniProt P41143); assay: Displacement of [3H]diprenorphine from human DOR expressed in African green monkey COS1 cell membranes at 1 uM incubated for 1 hr by scintillation counting method
[2] = target: Kappa-type opioid receptor (Homo sapiens) (UniProt P41145); details: at 10 µM
[3] = target: T1, Delta-type opioid receptor; assay: Displacement of [3H]diprenorphine from human DOR expressed in African green monkey COS1 cell membranes at 10 uM incubated for 1 hr by scintillation counting method
[4] = target: Kappa-type opioid receptor (Homo sapiens) (UniProt P41145); details: at 1 µM
[5] = target: T2, Mu-type opioid receptor (Homo sapiens, UniProt P35372); details: at 10 µM
T2 sequence (P35372 whole entry): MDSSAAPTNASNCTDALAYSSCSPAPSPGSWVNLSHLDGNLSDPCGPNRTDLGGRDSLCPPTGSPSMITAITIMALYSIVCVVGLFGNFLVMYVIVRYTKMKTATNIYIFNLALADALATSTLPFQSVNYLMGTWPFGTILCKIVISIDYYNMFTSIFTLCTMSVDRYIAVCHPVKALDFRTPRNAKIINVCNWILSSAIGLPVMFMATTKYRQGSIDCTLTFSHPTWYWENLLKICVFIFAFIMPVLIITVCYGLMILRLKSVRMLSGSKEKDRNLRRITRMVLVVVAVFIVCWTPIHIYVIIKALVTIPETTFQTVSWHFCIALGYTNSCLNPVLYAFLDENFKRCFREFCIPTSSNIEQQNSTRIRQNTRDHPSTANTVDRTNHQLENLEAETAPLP

[6] = target: T2, Mu-type opioid receptor; details: at 1 µM
[7] = target: T2, Mu-type opioid receptor; assay: Displacement of [3H]diprenorphine from human MOR expressed in African green monkey COS1 cell membranes incubated for 1 hr by scintillation counting method
[8] = target: T2, Mu-type opioid receptor; assay: Antagonist activity at human MOR expressed in African green monkey COS1 cell membranes assessed as inhibition of DAMGO-induced [35S]GTPgS binding at 50 uM by scintillation counting method; format: functional
Outline: (§1)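 Antagonism in [35S]GTPγS binding used 5 µg of hMOR or hDOR transfected-cell membranes, 1 h at 23 °C, in Tris-HCl pH 7.3 with MgCl₂, NaCl, EDTA, 30 µM GDP and 0.2 nM [35S]GTPγS. Test ligands at 20 or 50 µM were co-incubated with DAMGO (1 µM, MOR) or SNC80 (DOR). Read by filtration and scintillation; n=3 in triplicate.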

[9] = target: T1, Delta-type opioid receptor; assay: Agonist activity at human DOR expressed in African green monkey COS1 cell membranes assessed as stimulation of [35S]GTPgS binding at 20 uM by scintillation counting method; format: functional
Outline: (§2)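 Membranes (5 µg) from stably transfected cells expressing hMOR or hDOR were incubated 1 h at 23 °C in 50 mM Tris-HCl pH 7.3 with 5 mM MgCl₂, 100 mM NaCl, 1 mM EDTA, 30 µM GDP and 0.2 nM [35S]GTPγS. Reference opioids were used at 1 or 10 µM and test ligands at 20 or 50 µM. Nonspecific binding was taken with 10 µM GTP. Samples were filtered and counted; three experiments in triplicate.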

[10] = target: T1, Delta-type opioid receptor; assay: Agonist activity at human DOR expressed in African green monkey COS1 cell membranes assessed as stimulation of [35S]GTPgS binding at 50 uM by scintillation counting method; format: functional; outline: as §2
[11] = target: T2, Mu-type opioid receptor; assay: Antagonist activity at human MOR expressed in African green monkey COS1 cell membranes assessed as inhibition of DAMGO-induced [35S]GTPgS binding at 20 uM by scintillation counting method; format: functional; outline: as §1
[12] = target: T1, Delta-type opioid receptor; assay: Displacement of [3H]diprenorphine from human DOR expressed in African green monkey COS1 cell membranes incubated for 1 hr by scintillation counting method
Outline: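 hDOR membranes from stably transfected cells, diluted in 50 mM Tris-HCl pH 7.4 with 1 mM EDTA, were incubated with 1 nM [3H]diprenorphine (KD 1.1 nM; Bmax 4.7 pmol/mg) and competitor (1 × 10⁻⁷ to 5 × 10⁻⁵ M) for 1 h at 23 °C. Samples were then filtered on PEI-soaked GF/B and counted by scintillation. Ki was derived from KD; three experiments in triplicate.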

[13] = test system: HEK293; assay: Toxicity in HEK293 cells assessed as reduction in cell viability at <100 uM incubated for 24 hrs by cell-titer Glo reagent based assay; details: human, hek293, 24 h
Outline: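 HEK-293 cells, 9000 per well, were switched to Opti-MEM and exposed to compound (0.1–100 µM) for 24 h. Viability was read as lysate ATP by CellTiter-Glo luminescence.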

[14] = target: T1, Delta-type opioid receptor; assay: Antagonist activity at human DOR expressed in African green monkey COS1 cell membranes assessed as inhibition of SNC80-induced [35S]GTPgS binding at 50 uM by scintillation counting method; format: functional; outline: as §1

Kappa-type opioid receptor (Homo sapiens), sequence (P41145 whole entry): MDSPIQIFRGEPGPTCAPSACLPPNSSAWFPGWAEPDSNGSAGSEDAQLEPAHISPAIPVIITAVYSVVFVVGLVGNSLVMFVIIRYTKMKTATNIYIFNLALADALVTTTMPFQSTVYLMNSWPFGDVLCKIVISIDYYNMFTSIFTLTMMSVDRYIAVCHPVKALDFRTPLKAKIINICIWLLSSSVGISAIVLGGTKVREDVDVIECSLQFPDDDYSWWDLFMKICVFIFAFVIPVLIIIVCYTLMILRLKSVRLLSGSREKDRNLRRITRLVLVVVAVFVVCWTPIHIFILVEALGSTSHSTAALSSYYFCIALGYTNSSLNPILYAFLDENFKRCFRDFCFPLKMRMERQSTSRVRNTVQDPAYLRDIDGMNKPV
T1 sequence (P41143 whole entry): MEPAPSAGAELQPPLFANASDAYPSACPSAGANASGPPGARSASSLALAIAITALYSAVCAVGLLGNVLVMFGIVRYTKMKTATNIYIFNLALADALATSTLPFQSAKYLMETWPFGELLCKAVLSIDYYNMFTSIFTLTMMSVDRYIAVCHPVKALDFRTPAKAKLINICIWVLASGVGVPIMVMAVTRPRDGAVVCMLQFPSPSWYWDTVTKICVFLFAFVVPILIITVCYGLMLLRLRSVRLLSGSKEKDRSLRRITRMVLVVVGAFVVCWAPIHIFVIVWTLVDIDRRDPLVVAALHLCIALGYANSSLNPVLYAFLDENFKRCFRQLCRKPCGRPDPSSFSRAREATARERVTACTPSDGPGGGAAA

SMILES	inhibition [1]	inhibition [2]	inhibition [3]	inhibition [4]	inhibition [5]	inhibition [6]	Ki [7]	inhibition [8]	Activity [9]	Activity [10]	inhibition [11]	Ki [12]	Activity [13]	inhibition [14]
COC(=O)N1CC[C@]23c4c5ccc(OC)c4O[C@H]2[C@@H](OC)C=C[C@H]3[C@H]1C5	2%	2%	10%	6%	11%	3%								
COC(=O)N1CC[C@]23c4c5ccc(O)c4O[C@H]2[C@@H](O)[C@H](O)C(=O)[C@H]3[C@H]1C5	24%	21%	63%	6%	48%	8%	1080 to 2580 nM	Active	inactive	inactive	Active	1130 to 1830 nM	Non-Toxic	Active
C[C@@H](NC(=O)[C@@H](N)Cc1ccc(O)cc1)C(=O)NCC(=O)N(C)[C@@H](Cc1ccccc1)C(=O)NCCO					85%	67%								
COC(=O)N1CC[C@]23c4c5ccc(OC(C)=O)c4O[C@H]2[C@@H](OC(C)=O)[C@H](O)C(=O)[C@H]3[C@H]1C5	22%	8%	51%	4%	9%	7%							Non-Toxic	
COC(=O)N1CC[C@]23c4c5ccc(O)c4O[C@H]2[C@@H](O)C=C[C@H]3[C@H]1C5	21%	27%	59%	7%	58%	16%	814 to 1720 nM	Active	inactive	inactive	Active	1690 to 2630 nM	Non-Toxic	Active
COC(=O)N1CC[C@]23c4c5ccc(OC)c4O[C@H]2[C@@H](OC)[C@H](O)C(=O)[C@H]3[C@H]1C5	5%	0%	19%	5%	5%	5%							Non-Toxic	
COC(=O)N1CC[C@]23c4c5ccc(OC(C)=O)c4O[C@H]2[C@@H](OC(C)=O)C=C[C@H]3[C@H]1C5	1%	1%	9%	0%	3%	1%								
Oc1ccc2c3c1O[C@H]1c4[nH]c5ccccc5c4C[C@@]4(O)[C@@H](C2)N(CC2CC2)CC[C@]314	94%		94%											
CN1CC[C@]23c4c5ccc(O)c4O[C@H]2[C@@H](O)C=C[C@H]3[C@H]1C5	31%		63%						Active	Active				
